The text below walks through data of ChEMBL document CHEMBL4513216, “Probing the Open Global Health Chemical Diversity Library for Multistage-Active Starting Points for Next-Generation Antimalarials” (ACS Infect Dis, 2020).

The nature of the series: Toxicity liver stage against HepG2, at 10uM. As to conditions: human, HepG2-A16-CD81EGFP cells; read-out: INHIBITION
It is filed as cell-based. Also on record: test concentration 10 uM, cell line HepG2-A16-CD81EGFP. A digest of the protocol:
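Uninfected HepG2-A16-CD81EGFP cells, 3 × 10^3 per well, 1536-well, plated on prespotted compound at 10 μM final, parasite-free screening media added to match infected plates; puromycin 10 μM positive, DMSO 0.5% negative; run in parallel with 48 h PbLuc assay at 37 °C, 5% CO2; viability by CellTiter-Glo luminescence, normalized to controls.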
Take `CCOc1no[n+]([O-])c1-c1ccccc1`: the cytotoxicity at 10 µM was -6.59%.

For the molecule `Cn1cc(CN2CCOC(Cc3cccc(F)c3)C2)cn1` (stereo not given), the cytotoxicity at 10 µM was -2.62%.

Regarding `CSCCC(Nc1nc(C)cc(C)n1)C(=O)NC1CCCC1` (stereo not given), the cytotoxicity at 10 µM is -4.87%.

For `CS(=O)(=O)N[C@@H]1CN(Cc2ccoc2)C[C@@H]2CCCO[C@@H]21`, the cytotoxicity at 10 µM came to 13.2%.

In the case of `COCC(=O)NCc1cc(=O)n2c(n1)CN(Cc1ccoc1)CCC2`, the cytotoxicity at 10 µM was -124%.

Take `CC(C)CCN1C[C@H]2CCN(C(=O)NC3CCCC3)CC[C@H]2S1(=O)=O`: the cytotoxicity at 10 µM was 4.87%.

In the case of `Cc1ncsc1CN1CC[C@H]2OCC[C@@]2(C(=O)N2CCCC2)C1`, the cytotoxicity at 10 µM was found to be 7.63%.

For the molecule `Cc1cccc(CN2CC3(CCNCC3)OCC2=O)n1`, the cytotoxicity at 10 µM was -21.7%.

As for `CC(C)(C)CC(=O)N1CC[C@@H]2[C@H](CC1)N(S(C)(=O)=O)CCS2(=O)=O`, the cytotoxicity at 10 µM is -8.68%.

With `CCn1cc(S(=O)(=O)NC2CCCC2)cn1`, the cytotoxicity at 10 µM was -7.31%.

`Cc1cc(N2CCOC(c3ccc(C(N)=O)cn3)C2)ncn1` (stereo not given): the cytotoxicity at 10 µM was found to be 5.45%.

With `CNc1ccc(CC2CCCN(Cc3c[nH]cn3)C2)nn1` (stereo not given), the cytotoxicity at 10 µM was -1.71%.

For the molecule `Cc1cnc(-c2nc(O)c3c(n2)CN(C(=O)C2CCCC2)CC3)cn1`, the cytotoxicity at 10 µM is -1.39%.

As to `Cc1ccc(C(=O)N2CCCCC2c2[nH]ncc2S(C)(=O)=O)s1` (stereo not given), the cytotoxicity at 10 µM was -11.4%.

For `CCc1nccn1-c1cccc(C2CCCN2S(=O)(=O)N(C)C)n1` (stereo not given), the cytotoxicity at 10 µM is -9.85%.

Turning to `CN1CCN(C(=O)c2cncc(CC3CCCN(C)C3)c2)CC1` (stereo not given), the cytotoxicity at 10 µM was found to be 7.87%.

Turning to `CN(C)C(=O)C1CN(Cc2cscn2)CCN(S(C)(=O)=O)C1` (stereo not given), the cytotoxicity at 10 µM is -6.46%.

`CS(=O)(=O)c1ccc(NC(=O)NC2(c3ccccc3)CCC2)cc1`: the cytotoxicity at 10 µM was found to be 5.64%.

For `CNC(=O)CN1CCC(CN(C)Cc2ccccc2N(C)C)CC1`, the cytotoxicity at 10 µM is -6.23%.

For the molecule `CCN(CC)S(=O)(=O)NCC1COc2ccccc2O1` (stereo not given), the cytotoxicity at 10 µM stood at 0.347%.

Take `Cc1cc(NC(=O)NCc2nccn2C)ccc1OC(C)C`: the cytotoxicity at 10 µM was -2.74%.

On to `CC(=O)c1cccc(OCCCC(=O)NC(C#N)CC(C)C)c1` (stereo not given), for which the cytotoxicity at 10 µM is -41.3%.

`NC(=O)c1cnn2c1NCC(CNCC1(c3ccccc3)CCCC1)C2` (stereo not given): the cytotoxicity at 10 µM is -7.38%.

As for `CC(C)C(C)NC(=O)CNc1cc2c(cc1Cl)NC(=O)CO2` (stereo not given), the cytotoxicity at 10 µM turned out to be 0.529%.

For the molecule `CCn1cnnc1CNC(=O)NCC(C(C)C)N1CCC(C)CC1` (stereo not given), the cytotoxicity at 10 µM is -4.65%.

As for `Cc1ccc(C(=O)N2CCC3(CCCC3)CC2)c(=O)[nH]1`, the cytotoxicity at 10 µM was 2.24%.

As for `CC(NC(=O)CNS(C)(=O)=O)c1ccccc1Oc1ccccc1` (stereo not given), the cytotoxicity at 10 µM was 4.69%.

For the molecule `CCOCC(=O)NCc1cc(Br)ccc1OC(F)F`, the cytotoxicity at 10 µM worked out at 21.9%.

In the case of `Cc1nc(CN2CCC(CNC(=O)C3(C)CCCC3)CC2)oc1C`, the cytotoxicity at 10 µM came out at 7.66%.

Consider `CNC(=O)CN(C)C(=O)c1cc(Cl)c(Cl)n1C`, for which the cytotoxicity at 10 µM came to 4.4%.

As to `CC(C)CNC(=O)Cn1cc(C(N)=O)c(-c2ccccc2)n1`, the cytotoxicity at 10 µM is -6.98%.

Turning to `c1cnn(CC2CN(CCCOc3ccc4c(c3)OCO4)CCO2)c1` (stereo not given), the cytotoxicity at 10 µM stood at 0.568%.

As to `CC(C)N(Cc1ccc(Cl)c(Cl)c1)C(=O)CCn1cncn1`, the cytotoxicity at 10 µM worked out at 6.63%.

For `Cc1ccc(CNC(=O)CCN2CCN(c3ccccn3)CC2)n1C`, the cytotoxicity at 10 µM turned out to be 19.8%.

Consider `Cn1cnc2c1CCN(C(C(=O)N1CCCCC1)c1ccccc1)C2` (stereo not given), for which the cytotoxicity at 10 µM is -5.34%.

For `O=C(COCC1CC1)Nc1ncccc1O`, the cytotoxicity at 10 µM came out at 11%.

As to `O=C(NC1(C(=O)NC2CCCC2)CCCC1)c1ccc2[nH]ncc2c1`, the cytotoxicity at 10 µM is 4.73%.

As to `CNc1cc2c(nn1)CCN(C(=O)c1ccccc1-n1cccn1)C2`, the cytotoxicity at 10 µM was determined as 1.91%.

Regarding `CCc1nncn1CCNC(=O)Nc1ccc(OC)c(C)c1`, the cytotoxicity at 10 µM amounted to 9.89%.

Consider `CN(c1ccc(CNc2c(Cl)cccc2C#N)cc1)S(C)(=O)=O`, for which the cytotoxicity at 10 µM is -66.9%.

In the case of `FC(F)(F)C1CCc2nnc(CNCc3ccsc3)n2C1` (stereo not given), the cytotoxicity at 10 µM was 0.847%.

Consider `NS(=O)(=O)CCNC(=O)c1nnn(-c2ccc(F)cc2)c1C1CC1`, for which the cytotoxicity at 10 µM was -14.3%.

With `O=C(NCC(F)(F)F)NC1CCCc2c1cnn2CCO` (stereo not given), the cytotoxicity at 10 µM is 4.44%.

For the molecule `COc1ccc(C(CO)NC(=O)Nc2cccc(C#N)c2)cc1` (stereo not given), the cytotoxicity at 10 µM was -17.9%.

As for `Cc1cc(C)c2c(OCC(=O)NC(C)C)nn(C)c2n1`, the cytotoxicity at 10 µM was -7.25%.

As to `O=C(NCC(O)c1ccc(F)c(F)c1)c1cccnc1O` (stereo not given), the cytotoxicity at 10 µM was -13.6%.

On to `CCc1ncncc1C(=O)NCCN1CCC(C)CC1`, for which the cytotoxicity at 10 µM was -15.6%.

Turning to `CCc1cnc(N2C[C@@H]3[C@@H](C(=O)N(C)C)CCS(=O)(=O)[C@@H]3C2)nc1`, the cytotoxicity at 10 µM is -108%.

Regarding `Cn1cc(C2COC3(CCN(C(=O)c4cccn4C)CC3)C2)cn1` (stereo not given), the cytotoxicity at 10 µM was -75.4%.

For the molecule `O=C(c1cscn1)N1CCC[C@]2(C[C@@H](OCC3CC3)CO2)C1`, the cytotoxicity at 10 µM is -69.9%.

On to `CC(C)NC(=O)c1cc2c(c3ccccc3n2C)n1C(=O)N(C)C`, for which the cytotoxicity at 10 µM was -79.4%.

Regarding `COCC(=O)N1CCCC2(CCN(c3ccsc3)C2=O)C1` (stereo not given), the cytotoxicity at 10 µM worked out at 6.66%.

As for `c1ccc(CN2C[C@@H]3OCCN(CC4CCCO4)[C@@H]3C2)nc1` (stereo not given in full), the cytotoxicity at 10 µM came to 0.616%.

`COc1ccc2[nH]cc(-c3ccnc(N4CCC(C)CC4)n3)c2c1`: the cytotoxicity at 10 µM is -7.3%.

Turning to `CC[C@H](C)[C@H](N)C(=O)Nc1nc(-c2cnc(N3CCOCC3)nc2)cs1`, the cytotoxicity at 10 µM was -8.72%.

For the molecule `CN(CCc1ccccc1)C(=O)CN1C(=O)OC[C@@H]1c1ccccc1`, the cytotoxicity at 10 µM was -47%.

With `O=C(O)c1ccc(C2CCCN(C(=O)c3ccc[nH]3)C2)cc1` (stereo not given), the cytotoxicity at 10 µM is -10.5%.

Take `Cc1ncccc1Oc1ncnc(N2CCCC(O)(CO)CC2)c1C` (stereo not given): the cytotoxicity at 10 µM amounted to 4.3%.

With `CCNc1ncc(C(=O)N2CCc3c(nc(C)nc3N(C)C)C2)cn1`, the cytotoxicity at 10 µM was -3.28%.

`O=C(c1ccncc1F)N1CCCC(c2nccn2CC2CCC2)C1` (stereo not given): the cytotoxicity at 10 µM worked out at 5.94%.

Take `O=C1CC2(CCN(CCCO)CC2)CN1Cc1ccc(F)c(F)c1`: the cytotoxicity at 10 µM is -7.73%.

For `Cc1ccccc1C1CCN(CCNC(=O)CS(C)(=O)=O)C1` (stereo not given), the cytotoxicity at 10 µM is -49.5%.

For `Nc1ncc(C(=O)N2CCCC(N)CC2)c(-c2ccccc2)n1` (stereo not given), the cytotoxicity at 10 µM was -132%.

As to `COCCc1ncc(CN2CCCC(C(=O)c3ccccc3)C2)cn1` (stereo not given), the cytotoxicity at 10 µM was -1.38%.

Take `Cc1ccsc1-c1cc(C(=O)O)cc(S(=O)(=O)NCc2ccccn2)c1`: the cytotoxicity at 10 µM is -63.8%.

For the molecule `Clc1ccc(CN2CCC(C3CCN(Cc4cccnc4)CC3)C2)cc1` (stereo not given), the cytotoxicity at 10 µM came to 11.3%.

For the molecule `Cc1ccc(C(=O)N2CCC3(CCC(=O)N(CC(N)=O)C3)CC2)cc1`, the cytotoxicity at 10 µM is -0.527%.

Turning to `O=C(c1cc(Br)ccc1Cl)N1CCN(Cc2ccco2)CC1`, the cytotoxicity at 10 µM was -49.4%.

`CN(C)C(=O)CCCNC(=O)C(c1cccc(F)c1)N(C)C` (stereo not given): the cytotoxicity at 10 µM was -25.3%.

Take `Cc1ccc(C(=O)N2CCC3(CCC(=O)N(CC(N)=O)C3)CC2)c(O)c1`: the cytotoxicity at 10 µM was -11.5%.

`CC(C)Cc1noc(CN(C)C(=O)C2COc3ccccc3C2)n1` (stereo not given): the cytotoxicity at 10 µM was -9.12%.

Regarding `C=Cc1ccc(C(=O)N2CCCC(Nc3ccc(F)cc3)C2)cc1` (stereo not given), the cytotoxicity at 10 µM was -22.1%.

Regarding `Cc1noc(C)c1C1CCCN1C(=O)CN1CC2(CCNCC2)OC1=O` (stereo not given), the cytotoxicity at 10 µM was -5.24%.

Take `C[C@H](O)CNC(=O)c1cnc(-c2ccccc2)nc1O`: the cytotoxicity at 10 µM was -17.8%.

As for `Cc1cc(CN2CCN(c3nn4cc(C)nc4s3)CC2)on1`, the cytotoxicity at 10 µM was 6.4%.

For `Cc1cnn(C2CCCN(C(=O)c3ccnc(-n4ccnc4)c3)C2)c1` (stereo not given), the cytotoxicity at 10 µM is -1.88%.

For `O=C(NCc1cccnc1)C1CC(=O)N(CC2CC2)C1` (stereo not given), the cytotoxicity at 10 µM was -3.46%.

On to `O=C(NCCCn1cncn1)NCC(c1ccccc1)N1CCCC1` (stereo not given), for which the cytotoxicity at 10 µM was -3.99%.

For the molecule `CC1CCN(C(=O)CN(Cc2ccco2)C2CC2)CC1`, the cytotoxicity at 10 µM is -4.74%.

`CN(Cc1ncc(-c2ccccc2)o1)CC1CCCN1c1cccnn1` (stereo not given): the cytotoxicity at 10 µM is 3.75%.

Take `Cc1ncc(CN(C)CCO)c2cc(C(=O)c3ccc(Br)cc3)oc12`: the cytotoxicity at 10 µM was -0.227%.

Turning to `COc1ccc(Cn2c(C3CCNCC3)cc3cccnc32)cc1`, the cytotoxicity at 10 µM was -4.45%.

Turning to `O=C(COc1ccccc1)N1C[C@@H](O)[C@H](N2CCCC2)C1`, the cytotoxicity at 10 µM was -6.54%.

For `CCN1CCCC12CCN(C(=O)c1ccsc1)CC2`, the cytotoxicity at 10 µM is -152%.

Regarding `CN(Cc1ccco1)Cc1cncc2c1CCN(c1ncccn1)C2`, the cytotoxicity at 10 µM is -6.42%.

`COCCN1CCN(Cc2ccncc2)c2ncccc2C1`: the cytotoxicity at 10 µM is -70.9%.

In the case of `COCC1CN(Cc2ccc(C)o2)Cc2cnn(CC3CCOCC3)c21` (stereo not given), the cytotoxicity at 10 µM amounted to 1.87%.

On to `Cn1cccc1C(=O)N1C[C@@H]2CCN(c3cccnc3)C[C@@H]2C1`, for which the cytotoxicity at 10 µM was -58.3%.

As to `COCCNC(=O)C[C@@H]1COC[C@H]2CN(CC3CCOCC3)C[C@@H]12`, the cytotoxicity at 10 µM was -92.9%.

In the case of `O=C([C@H]1C[C@H]2OCC[C@H]2N(Cc2cccnc2)C1)N1CCCCO1`, the cytotoxicity at 10 µM is -69.8%.

Take `CCOCCN1Cc2ncn(C)c2C(COCC2CCOCC2)C1` (stereo not given): the cytotoxicity at 10 µM is -70.6%.

As to `CN(Cc1ccccc1)C1COC2(CCN(Cc3nccs3)CC2)C1` (stereo not given), the cytotoxicity at 10 µM was -19.5%.

Take `Cc1cccc(C(=O)N2CC(C(=O)NCC3CC3)C3(CCOCC3)C2)n1` (stereo not given): the cytotoxicity at 10 µM was 2.11%.

Take `O=C(c1ccco1)N1C[C@H]2CCCN(Cc3cccs3)[C@H]2C1`: the cytotoxicity at 10 µM came out at 5.71%.

Regarding `CC(C)CN1CC[C@@H]2[C@H](CC1)N(C(=O)c1ccccc1)CCS2(=O)=O`, the cytotoxicity at 10 µM is -128%.
